Experimental data from different studies.
CELA1: Chymotrypsin-like elastase family member 1 (CELA1, Sus scrofa, UniProt P00772)
PIK3CA: Phosphatidylinositol 4,5-bisphosphate 3-kinase catalytic subunit alpha isoform (PIK3CA, Homo sapiens, UniProt P42336)
AVPR1A: Vasopressin V1a receptor (AVPR1A, Homo sapiens, UniProt P37288)

SMILES | target | read-out | action | method | setting | IC50 [µM]
CN1CCN(c2ccc(Nc3ncc4cc(C#N)c(=O)n(C5CCCC5)c4n3)cc2)CC1 | Activin receptor type-1-like (ACVRL1, Homo sapiens, UniProt P37023) | enzyme activity | inhibitor |  |  | 0.449
O=C(Nc1c[nH]nc1C(=O)NC1CCNCC1)c1cc(F)cc(F)c1 | Cyclin-dependent kinase 16 (CDK16, Homo sapiens, UniProt Q00536) | target engagement in cells |  | BRET |  | 1.9
Cc1ccc(C(C)C)cc1NC(=O)COC(=O)c1cc(O)cc(O)c1 | CELA1 | enzyme activity | inhibitor | absorbance |  | 33.7
C[C@H](CS)C(=O)N1CCC[C@H]1C(=O)O | Beta-lactamase L1 (Stenotrophomonas maltophilia, UniProt P52700) | enzyme activity | inhibitor |  |  | 73.7
C=C(C)CCOP(=O)(O)OP(=O)(O)OP(=O)(O)OC[C@H]1O[C@@H](n2cnc3c(N)ncnc32)[C@H](O)[C@@H]1O | Glycogen synthase kinase-3 beta (GSK3B, Homo sapiens, UniProt P49841) | enzyme activity | inhibitor | radiometric |  | 4.3
O=C1NC(=S)S/C1=C\c1csc2ccc(Cl)cc12 | PIK3CA | enzyme activity | inhibitor | radiometric |  | 30
CN(C)CC#Cc1ccc2[nH]c3c(c2c1)-c1nc(N)ncc1CCC3 | Dual specificity mitogen-activated protein kinase kinase 1 (MAP2K1, Homo sapiens, UniProt Q02750) | enzyme activity | inhibitor | radiometric |  | > 10
O=C1NC(=S)S/C1=C\c1cc([N+](=O)[O-])ccc1O | PIK3CA | enzyme activity | inhibitor | radiometric |  | 23
O=C(O)CC[C@H](NC(=O)N[C@@H](CCCCNC(=O)[C@H](Cc1ccc2ccccc2c1)NC(=O)[C@H]1CC[C@H](CNC(=O)CN2CCN(CC(=O)O)CCN(CC(=O)O)CCN(CC(=O)O)CC2)CC1)C(=O)O)C(=O)O | Glutamate carboxypeptidase 2 (FOLH1, Homo sapiens, UniProt Q04609) | ligand displacement in cells |  | radioligand |  | 0.0122
COc1ccc(C2=NN(C3CCCCCC3)C(=O)[C@@H]3CC=CC[C@H]23)cc1-c1ccc(C(N)=O)cc1 (relative stereo) | High affinity cGMP-specific 3',5'-cyclic phosphodiesterase 9A (PDE9A, Homo sapiens, UniProt O76083) | enzyme activity | inhibitor |  |  | > 10
CCn1c(-c2nc3cc(C(=O)N4CCC[C@@H](N)C4)cc(OC)c3n2C)cc2cccnc21 | AVPR1A | calcium signal | antagonist | fluorescence |  | > 50.1
COc1cccc(/C=C2\SC(=S)NC2=O)c1O | PIK3CA | enzyme activity | inhibitor | radiometric |  | > 100
Cn1cc(C2=C(c3coc4ccccc34)C(=O)NC2=O)c2cc(Br)ccc21 | PIK3CA | enzyme activity | inhibitor |  |  | 0.87
O=C1NC(=S)S/C1=C\c1ccccc1[N+](=O)[O-] | PIK3CA | enzyme activity | inhibitor | radiometric |  | > 100
CC(C)C[C@H](NC(=O)[C@H](C)NC(=O)[C@H](CCCCN)NC(=O)[C@H](CCCCN)NC(=O)[C@@H](N)CCCCN)C(=O)N[C@@H](CC(N)=O)C(=O)N[C@@H](CCCNC(=N)N)C(=O)N[C@@H](CCC(N)=O)C(=O)N[C@@H](CC(C)C)C(=O)NCC(=O)N[C@H](C(=O)N[C@@H](C)C(=O)N[C@@H](C)C(N)=O)C(C)C | MAP kinase-activated protein kinase 2 (MAPKAPK2, Homo sapiens, UniProt P49137) | enzyme activity | inhibitor | radiometric |  | 31
COC(C)(C)C#Cc1ccc2[nH]c3c(c2c1)-c1nc(N)ncc1CCC3 | 1-phosphatidylinositol 3-phosphate 5-kinase (PIKFYVE, Homo sapiens, UniProt Q9Y2I7) | target engagement in cells |  | BRET |  | 0.314
CCOC(F)(F)c1nnc2cnc(-c3cnc(OCC(F)(F)F)c(F)c3)cn12 | Sodium channel protein type 2 subunit alpha (Scn2a, Rattus norvegicus, UniProt P04775) | ion current | inhibitor | patch clamp |  | 0.179
Cc1ccc(C(C)C)cc1NC(=O)COC(=O)c1ccc(O)c(O)c1 | CELA1 | enzyme activity | inhibitor | absorbance |  | 24.3
C=CC(=O)Nc1cc(Nc2nccc(Nc3cc(Cl)c(F)cc3C(C)(C)O)n2)c(OC)cc1N1CC[C@@H](N(C)C)C1 | Protein-tyrosine kinase 6 (PTK6, Homo sapiens, UniProt Q13882) | enzyme activity | inhibitor |  | with preincubation | 0.529
CC1(C)CC(=O)c2cc(-c3nc(-c4ccc(Cl)cc4)cs3)c(=O)n(-c3ccccc3C(F)(F)F)c2C1 | Isocitrate dehydrogenase [NADP] cytoplasmic (IDH1, Homo sapiens, UniProt O75874, R132C) | enzyme activity | inhibitor |  |  | 0.2
NCCCC[C@H](NC(=O)[C@@H]1CCCN1C(=O)[C@@H]1CSSC[C@H](NC(=O)CNC(=O)CNC(=O)CN)C(=O)N[C@@H](Cc2ccc(O)cc2)C(=O)N[C@@H](Cc2ccccc2)C(=O)N[C@@H](CCC(N)=O)C(=O)N[C@@H](CC(N)=O)C(=O)N1)C(=O)NCC(N)=O | AVPR1A | ligand displacement |  | radioligand | cell membranes | 1.7
